Assay results published in ChEMBL document CHEMBL2016445, “Discovery of a novel class of potent and orally bioavailable sphingosine 1-phosphate receptor 1 antagonists” (J Med Chem, 2012).

What was measured:
[1] = target: Cytochrome P450 3A4 (Homo sapiens, UniProt P08684); assay: Inhibition of human CYP3A4 using testosterone as substrate by LC/MS/MS analysis; assay type: ADME
Summary of the method: (§1)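 Pooled human liver microsomes in 100 mM potassium phosphate, pH 7.4, at 37 °C with 1000 µM NADPH for 15 min. Microsomes 0.15 mg/mL for CYP2C9 and CYP2D6, 0.25 mg/mL for CYP3A4. Inhibitor tested at six concentrations (0.2–50 µM). Reactions quenched with acetonitrile; metabolite measured by LC/MS/MS; IC50 from 4-parameter sigmoidal fit.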

[2] = Oral bioavailability in overnight fasted beagle dog at 3 mg/kg by HPLC/MS/MS analysis; assay type: ADME, organism-based, Canis lupus familiaris; conditions: in vivo
Summary of the method: (§2)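 Male beagle dogs fasted overnight and fed again 4 h post-dose; groups of 3. Study design covered 3 mpk IV and PO. Oral dose by gavage at 3 mpk in EtOH/PEG400/water (5:45:50). K-EDTA blood taken pre-dose and at 0.08-48 h. Plasma assayed by HPLC/MS/MS; non-compartmental PK parameters.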

[3] = Cmax in overnight fasted beagle dog at 3 mg/kg, po by HPLC/MS/MS analysis; assay type: ADME, organism-based, Canis lupus familiaris; parameters: dose 3 mg/kg, route oral; conditions: in vivo; summary of the method: as §2
[4] = target: T1, Sphingosine 1-phosphate receptor 1 (Homo sapiens, UniProt P21453); assay: Antagonist activity at S1P1 receptor expressed in HEK293 cells assessed as inhibition of S1P-induced cAMP response after 90 mins by spectrophotometry; assay type: functional, cell-based
[5] = target: Sphingosine 1-phosphate receptor 2 (Homo sapiens, UniProt O95136); assay: Antagonist activity at S1P2 receptor expressed in HEK293 cells assessed as inhibition of S1P-induced tango beta-arrestin recruitment preincubated for 30 mins prior S1P addition measured after 16 to 18 hrs by luciferase reporter gene assay; assay type: functional, cell-based
[6] = Half life in overnight fasted beagle dog at 3 mg/kg, po by HPLC/MS/MS analysis; assay type: ADME, organism-based, Canis lupus familiaris; parameters: dose 3 mg/kg, route oral; conditions: in vivo; summary of the method: as §2
[7] = Cmax in overnight fasted CD Sprague-Dawley rat at 3 mg/kg, po by HPLC/MS/MS analysis; assay type: ADME, organism-based; parameters: dose 3 mg/kg, route oral; conditions: in vivo
Summary of the method: (§3)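 Female Sprague-Dawley CD rats (9-10 wk, 201-225 g), fasted overnight and fed again 4 h post-dose. Given 3 mpk orally as a solution in EtOH/PEG400/water (5:45:50), n=4. Jugular-catheter blood drawn into heparin at 0.08-144 h (15 time points). Plasma assayed by HPLC/MS/MS; parameters from non-compartmental analysis.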

[8] = target: Cytochrome P450 2C9 (Homo sapiens, UniProt P11712); assay: Inhibition of human CYP2C9 using tolbutamide as substrate by LC/MS/MS analysis; assay type: ADME; summary of the method: as §1
[9] = Antitumor activity against human MDA-MB-231T cells xenografted in athymic nude mouse assessed as tumor growth inhibition at 100 mg/kg, po qd for 14 days post implantation measured for 14 days; assay type: functional; conditions: 336 h, read-out: TGI
Summary of the method: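 MDA-MB-231T cells grown in DMEM with 10% FBS. 1 x 10⁶ cells in ice-cold HBSS implanted into the mammary fat pad of female athymic nude (NCr) mice, 5-8 wk. Daily oral dosing at 10 mL/kg, solutions made fresh daily. Tumor weight measured twice weekly; TGI calculated against vehicle and staging-day weights; 2-tailed t-test, p<0.05.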

[10] = AUC (0 to infinity) in overnight fasted cynomolgus monkey at 3 mg/kg, po by HPLC/MS/MS analysis; assay type: ADME, organism-based, Macaca fascicularis; parameters: time infinity, dose 3 mg/kg, route oral; conditions: plasma
Summary of the method: (§4)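 Male cynomolgus monkeys fasted overnight and fed again 4 h post-dose; groups of 3. Dosed 3 mpk intravenously and by oral gavage as a solution in EtOH/PEG400/water (5:45:50). K-EDTA blood taken pre-dose and at 0.08-48 h. Plasma assayed by HPLC/MS/MS; non-compartmental analysis.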

[11] = target: T1, Sphingosine 1-phosphate receptor 1; assay: Antagonist activity at S1P1 receptor expressed in HEK293 cells assessed as inhibition of S1P-induced tango beta-arrestin recruitment preincubated for 30 mins prior S1P addition measured after 16 to 18 hrs by luciferase reporter gene assay; assay type: functional, cell-based
[12] = target: Cytochrome P450 2D6 (Homo sapiens, UniProt P10635); assay: Inhibition of human CYP2D6 using bufuralol as substrate by LC/MS/MS analysis; assay type: ADME; summary of the method: as §1
[13] = Drug uptake in nu/nu homozygous mouse plasma at 100 mg/kg, po as a suspension in 10% NMP/corn oil after 4 hrs by HPLC/MS/MS analysis; assay type: ADME, organism-based; parameters: dose 100 mg/kg, route oral
Summary of the method: (§5)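 Female Nu/Nu mice (~8 wk, 20-22 g) given a single 100 mpk oral dose at 10 mL/kg. Vehicles: 10% EtOH/45% or 40% PEG400/water + 1 molar equiv HCl, 10% EtOH/40% PEG400/20% Captisol + HCl, or 10% NMP/90% corn oil. Heparinized blood collected 1 and 4 h post-dose; plasma analysed by HPLC/MS/MS.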

[14] = AUC (0 to infinity) in overnight fasted beagle dog at 3 mg/kg, po by HPLC/MS/MS analysis; assay type: ADME, organism-based, Canis lupus familiaris; parameters: time infinity, dose 3 mg/kg, route oral; conditions: plasma; summary of the method: as §2
[15] = Cmax in overnight fasted cynomolgus monkey at 3 mg/kg, po by HPLC/MS/MS analysis; assay type: ADME, organism-based, Macaca fascicularis; parameters: dose 3 mg/kg, route oral; conditions: in vivo; summary of the method: as §4
[16] = Half life in overnight fasted CD Sprague-Dawley rat at 3 mg/kg, po by HPLC/MS/MS analysis; assay type: ADME, organism-based; parameters: dose 3 mg/kg, route oral; conditions: in vivo; summary of the method: as §3
[17] = Oral bioavailability in overnight fasted cynomolgus monkey at 3 mg/kg by HPLC/MS/MS analysis; assay type: ADME, organism-based, Macaca fascicularis; conditions: in vivo; summary of the method: as §4
[18] = Half life in overnight fasted cynomolgus monkey at 3 mg/kg, po by HPLC/MS/MS analysis; assay type: ADME, organism-based, Macaca fascicularis; parameters: dose 3 mg/kg, route oral; conditions: in vivo; summary of the method: as §4
[19] = AUC (0 to infinity) in overnight fasted CD Sprague-Dawley rat at 3 mg/kg, po by HPLC/MS/MS analysis; assay type: ADME, organism-based; parameters: dose 3 mg/kg, route oral, time infinity; conditions: plasma; summary of the method: as §3
[20] = target: Sphingosine 1-phosphate receptor 3 (Homo sapiens, UniProt Q99500); assay: Antagonist activity at S1P3 receptor expressed in HEK293 cells assessed as inhibition of S1P-induced tango beta-arrestin recruitment preincubated for 30 mins prior S1P addition measured after 16 to 18 hrs by luciferase reporter gene assay; assay type: functional, cell-based
[21] = Oral bioavailability in overnight fasted CD Sprague-Dawley rat at 3 mg/kg by HPLC/MS/MS analysis; assay type: ADME, organism-based; conditions: in vivo
[22] = Drug uptake in nu/nu homozygous mouse plasma at 100 mg/kg, po as a suspension in 10% NMP/corn oil after 24 hrs by HPLC/MS/MS analysis; assay type: ADME, organism-based; parameters: dose 100 mg/kg, route oral
[23] = Drug uptake in nu/nu homozygous mouse plasma at 100 mg/kg, po as a solution of 10% EtOH/40% PEG400/20% Captisol/water + 1:1 HCl after 1 hr by HPLC/MS/MS analysis; assay type: ADME, organism-based; parameters: dose 100 mg/kg, route oral; summary of the method: as §5
[24] = Drug uptake in nu/nu homozygous mouse plasma at 100 mg/kg, po as a solution of 10% EtOH/40% PEG400/20% Captisol/water + 1:1 HCl after 4 hrs by HPLC/MS/MS analysis; assay type: ADME, organism-based; parameters: dose 100 mg/kg, route oral; summary of the method: as §5

T1 sequence (P21453 whole entry): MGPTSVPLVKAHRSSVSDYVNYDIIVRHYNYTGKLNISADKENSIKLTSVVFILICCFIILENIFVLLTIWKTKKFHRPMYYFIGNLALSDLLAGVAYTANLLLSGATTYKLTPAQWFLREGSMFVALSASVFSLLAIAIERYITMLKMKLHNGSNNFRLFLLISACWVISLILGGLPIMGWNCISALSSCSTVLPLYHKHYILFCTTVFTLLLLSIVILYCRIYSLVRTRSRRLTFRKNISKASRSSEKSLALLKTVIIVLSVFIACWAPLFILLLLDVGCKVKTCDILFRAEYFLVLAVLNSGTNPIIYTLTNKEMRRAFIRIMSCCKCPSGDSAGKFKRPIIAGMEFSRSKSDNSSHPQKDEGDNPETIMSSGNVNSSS
Sequence of Sphingosine 1-phosphate receptor 2 (O95136 whole entry): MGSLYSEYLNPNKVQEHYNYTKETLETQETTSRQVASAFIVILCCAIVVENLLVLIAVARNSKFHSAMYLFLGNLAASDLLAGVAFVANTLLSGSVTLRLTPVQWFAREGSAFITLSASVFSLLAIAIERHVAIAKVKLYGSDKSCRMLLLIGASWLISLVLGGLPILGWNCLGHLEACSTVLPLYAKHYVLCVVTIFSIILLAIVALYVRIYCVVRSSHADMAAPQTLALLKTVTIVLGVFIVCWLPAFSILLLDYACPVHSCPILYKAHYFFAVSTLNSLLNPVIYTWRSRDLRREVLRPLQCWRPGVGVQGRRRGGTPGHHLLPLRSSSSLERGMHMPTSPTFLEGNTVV
Sequence of Cytochrome P450 2D6 (P10635 whole entry): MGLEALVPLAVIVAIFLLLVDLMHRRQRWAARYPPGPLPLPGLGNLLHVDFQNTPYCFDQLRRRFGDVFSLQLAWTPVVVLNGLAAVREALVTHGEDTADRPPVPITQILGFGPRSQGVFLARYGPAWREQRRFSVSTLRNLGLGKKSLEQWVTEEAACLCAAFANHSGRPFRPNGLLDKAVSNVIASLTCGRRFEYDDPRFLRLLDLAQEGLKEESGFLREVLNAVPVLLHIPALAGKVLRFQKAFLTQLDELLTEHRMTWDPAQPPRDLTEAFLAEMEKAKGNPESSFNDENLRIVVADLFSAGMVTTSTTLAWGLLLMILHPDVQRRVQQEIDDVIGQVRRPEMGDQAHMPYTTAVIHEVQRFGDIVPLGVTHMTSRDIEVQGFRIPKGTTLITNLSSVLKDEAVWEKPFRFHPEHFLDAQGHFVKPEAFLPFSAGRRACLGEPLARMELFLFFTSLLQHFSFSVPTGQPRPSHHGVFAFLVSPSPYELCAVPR
Sequence of Cytochrome P450 3A4 (P08684 whole entry): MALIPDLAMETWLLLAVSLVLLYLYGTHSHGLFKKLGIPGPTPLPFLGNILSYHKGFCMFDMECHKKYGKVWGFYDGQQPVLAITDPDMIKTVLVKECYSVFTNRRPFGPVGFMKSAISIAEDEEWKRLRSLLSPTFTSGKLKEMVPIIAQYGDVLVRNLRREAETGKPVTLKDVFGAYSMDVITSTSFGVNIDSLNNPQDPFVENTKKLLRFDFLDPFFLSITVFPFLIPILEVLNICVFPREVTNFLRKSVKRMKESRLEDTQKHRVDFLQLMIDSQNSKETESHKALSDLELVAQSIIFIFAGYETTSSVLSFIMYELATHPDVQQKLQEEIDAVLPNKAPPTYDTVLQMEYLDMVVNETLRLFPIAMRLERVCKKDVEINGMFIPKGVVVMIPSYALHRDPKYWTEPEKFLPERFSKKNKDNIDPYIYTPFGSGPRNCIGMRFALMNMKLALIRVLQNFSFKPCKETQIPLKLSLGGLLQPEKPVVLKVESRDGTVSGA
Sequence of Sphingosine 1-phosphate receptor 3 (Q99500 whole entry): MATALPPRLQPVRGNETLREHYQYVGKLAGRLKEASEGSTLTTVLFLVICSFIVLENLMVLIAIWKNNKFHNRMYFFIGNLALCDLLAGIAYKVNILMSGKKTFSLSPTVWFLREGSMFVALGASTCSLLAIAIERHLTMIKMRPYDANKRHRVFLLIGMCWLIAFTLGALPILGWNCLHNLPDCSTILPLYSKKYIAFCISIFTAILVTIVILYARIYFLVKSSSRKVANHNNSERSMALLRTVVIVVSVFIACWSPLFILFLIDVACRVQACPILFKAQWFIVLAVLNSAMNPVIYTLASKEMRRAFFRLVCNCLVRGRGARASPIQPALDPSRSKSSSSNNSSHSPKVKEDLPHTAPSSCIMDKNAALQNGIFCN
Sequence of Cytochrome P450 2C9 (P11712 whole entry): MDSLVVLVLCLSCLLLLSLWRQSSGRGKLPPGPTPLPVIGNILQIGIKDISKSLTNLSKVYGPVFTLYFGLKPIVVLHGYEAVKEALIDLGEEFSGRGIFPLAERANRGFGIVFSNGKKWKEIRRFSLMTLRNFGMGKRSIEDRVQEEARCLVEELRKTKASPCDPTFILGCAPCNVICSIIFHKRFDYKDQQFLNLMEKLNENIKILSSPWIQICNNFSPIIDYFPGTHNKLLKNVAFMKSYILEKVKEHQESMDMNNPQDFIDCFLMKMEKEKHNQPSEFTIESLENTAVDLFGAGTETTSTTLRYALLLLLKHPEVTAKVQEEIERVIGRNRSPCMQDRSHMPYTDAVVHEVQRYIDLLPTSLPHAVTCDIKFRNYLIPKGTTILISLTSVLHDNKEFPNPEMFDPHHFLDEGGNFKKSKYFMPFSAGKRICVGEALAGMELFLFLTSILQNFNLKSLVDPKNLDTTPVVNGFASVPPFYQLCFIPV

O=C(Nc1ccc(Oc2ccc(F)cc2)cc1)[C@@H]1C[C@@H](Cc2ccc(F)cc2)CN1C(=O)Cn1ccnn1
IC50 [1]: > 20 µM
bioavailability [2]: 99.9%
Cmax [3]: 5.4 µM
IC50 [4]: 0.0058 µM
IC50 [5]: > 10 µM
half-life [6]: 34 h
Cmax [7]: 3.2 µM
IC50 [8]: 17.3 µM
inhibition in vivo at 100 mg/kg [9]: 43%
AUC(0-inf) [10]: 16.7 µM·h
IC50 [11]: 0.026 µM
IC50 [12]: 20.3 µM
concentration at 4 h [13]: 16.7 µM
AUC(0-inf) [14]: 108 µM·h
Cmax [15]: 1.5 µM
half-life [16]: 22.5 h
bioavailability [17]: 45.7%
half-life [18]: 6.4 h
AUC(0-inf) [19]: 108 µM·h
IC50 [20]: > 10 µM
bioavailability [21]: 76.4%
concentration at 24 h [22]: 4.7 µM

O=C(Cc1c[nH]cn1)N[C@@H](COCc1ccccc1)c1nc2cc(Oc3ccc(F)cc3)ccc2[nH]1
IC50 [4]: 0.239 µM
concentration at 1 h [23]: 18.7 µM
concentration at 4 h [24]: 2.7 µM
